Bioassay records from PubChem BioAssay.
Shown are actives, neighbours in structure and some others; about 2.3% of the full set was active somewhere.
TRPC6 act = mouse TRPC6 channel activators, primary screen, cell-based, HEK293, membrane potential dye; Short transient receptor potential channel 6 (Mus musculus), Q61143; HEK293-TRPC6 membrane potential dye fluorescence; stronger effect = higher value; B-score at 10 µM; 310,000 compounds, 0.13% hits;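 active = B-score of the integrated fluorescence ratio above library mean plus 3 SD, and starting fluorescence ratio within library mean plus 5 SD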;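 also: higher score means more depolarization so channel activation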
Target sequence (Q61143 whole entry, looked up): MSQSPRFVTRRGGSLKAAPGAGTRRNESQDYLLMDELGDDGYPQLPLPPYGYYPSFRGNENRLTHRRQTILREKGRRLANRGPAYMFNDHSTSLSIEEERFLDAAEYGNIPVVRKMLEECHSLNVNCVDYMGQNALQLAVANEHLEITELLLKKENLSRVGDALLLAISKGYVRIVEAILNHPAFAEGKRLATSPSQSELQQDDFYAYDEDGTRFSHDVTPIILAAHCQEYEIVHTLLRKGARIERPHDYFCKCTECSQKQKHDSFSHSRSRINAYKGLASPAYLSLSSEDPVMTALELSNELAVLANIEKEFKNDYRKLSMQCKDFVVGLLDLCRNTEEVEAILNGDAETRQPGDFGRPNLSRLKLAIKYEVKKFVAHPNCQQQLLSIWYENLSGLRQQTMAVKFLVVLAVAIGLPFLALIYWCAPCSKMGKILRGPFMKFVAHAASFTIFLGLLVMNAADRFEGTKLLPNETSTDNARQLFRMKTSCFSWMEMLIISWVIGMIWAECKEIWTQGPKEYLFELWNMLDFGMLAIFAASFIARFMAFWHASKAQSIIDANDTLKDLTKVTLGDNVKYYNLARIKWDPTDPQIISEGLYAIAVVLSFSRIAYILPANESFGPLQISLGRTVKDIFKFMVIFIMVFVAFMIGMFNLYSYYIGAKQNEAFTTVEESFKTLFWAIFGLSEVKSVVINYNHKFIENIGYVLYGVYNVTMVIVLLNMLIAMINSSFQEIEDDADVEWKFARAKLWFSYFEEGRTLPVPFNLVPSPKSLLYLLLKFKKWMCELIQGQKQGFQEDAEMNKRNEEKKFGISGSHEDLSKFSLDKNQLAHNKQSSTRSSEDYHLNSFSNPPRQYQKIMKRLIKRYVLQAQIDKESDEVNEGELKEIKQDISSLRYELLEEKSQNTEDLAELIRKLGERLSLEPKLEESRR
TRPC4 act = activators of mouse TRPC4 channel, primary screen, Fluo4 calcium, HEK293 TRPC4beta/mu-opioid cells; Fluo4 calcium fluorescence; stronger effect = higher value; B-score at 10 µM; 310,000 compounds, 0.49% hits;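 active = B-score above 5 SD of library B-scores, and initial fluorescence ratio not above library mean plus 5 SD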;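 also: positive B-score marks a calcium rise read as TRPC4 activation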
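System: HEK293 cells stably co-expressing mouse TRPC4beta and mu-opioid receptor; Schedule: Fluo4 dye loading 45 min at room temperature, 110 s recording; Detection: Fluo4 fluorescence, kinetic; Evaluation: B-scored integrated calcium fluorescence ratio; Controls: buffer (low) and maximal DAMGO (high).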
TRPC4 inh = inhibitors of mouse TRPC4 channel, primary screen, Fluo4 calcium, HEK293 TRPC4beta/mu-opioid cells; Short transient receptor potential channel 4 (Mus musculus), Q9QUQ5; DAMGO-evoked Fluo4 calcium flux; stronger effect = lower value; AID 2247, 2010; B-score at 10 µM; 300,000 compounds, 0.39% hits;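 active = B-score over 3 SD under the library average, no early fluorescence shift, positive overall ratio signal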
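System: stable TRPC4beta/mu-opioid receptor HEK293 cells; Dosing: single-point compound dosing; Measured by: Fluo4 Ca2+ flux fluorescence; Read-out basis: per-well B score of integrated baseline-normalized Fluo4 ratio.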
TRPC4 potent = positive allosteric modulators of TRPC4, primary screen, cell-based, mouse TRPC4beta, HEK293 mu-opioid, Fluo-4 calcium | DAMGO EC20, Fluo-4 Ca2+ flux; stronger effect = higher value | B-score at 10 µM | 310,000 compounds, 0.42% hits | AID 2227, 2009;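 active = B-score of calcium response area above 5 SD of library B-scores, with initial fluorescence ratio within 5 SD of library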
TRPC6 inhibitor = mouse TRPC6 channel inhibitors, primary screen, cell-based, HEK293, membrane potential dye; B-score at 10 µM; AID 2553, 2010; ACh-evoked depolarization; stronger effect = lower value; Short transient receptor potential channel 6 (Mus musculus), Q61143; 310,000 compounds, 1.1% hits;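 active = B-score under library mean minus 3 SD, initial fluorescence not abnormally high, positive integrated signal ratio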;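 also: B-score derived from integrated fluorescence ratio over the kinetic read; more negative B-score means stronger inhibition of depolarization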
Of the large screens only hits and unclear results are named; the others gave an inactive call.

O=S(=O)(NC1CN2CCC1CC2)c1ccc(Cl)cc1 (stereo not given)	none
CNCCc1nc(N)n[nH]1	TRPC4 act 101
CCCCN1C(=O)NC(=O)C2(Cc3c(nc4ccccn4c3=O)N3CCc4ccccc4C32)C1=O (stereo not given)	TRPC4 potent 57
CCN1CCN(S(=O)(=O)c2ccc(Cl)c(C(=O)Nc3ccc(C(=O)N(CC)CC)cc3)c2)CC1	TRPC4 act 48
O=C(CCNC(=O)N1C[C@H]2C[C@@H](C1)c1cccc(=O)n1C2)Nc1ccc(F)cc1	none
COc1ccc(OC)c(NP(=O)(Oc2ccccc2)Oc2ccccc2)c1	TRPC4 potent 10
O=C(CN1CCCC1)Nc1ccc(Cl)cc1C(=O)c1ccccc1	TRPC4 inh -6
Cc1ccccc1-n1c(C)cc(/C=C2/C(=O)NC(=O)N(Cc3ccco3)C2=O)c1C	TRPC4 inh -6
CCCNc1nc(OC)nc(N2CC3CC(C2)c2cccc(=O)n2C3)n1 (stereo not given)	none
Cc1ccc(Cl)cc1N1CCN(CCN)CC1	TRPC4 act 155
COc1ccc(CCNCc2sccc2C)cc1OC	none
CC(C)C[C@H](NC(=O)[C@@H]1CCCN1C(=O)[C@@H](N)Cc1ccc(O)cc1)C(=O)NCC(N)=O	TRPC4 act 53
Cc1cc(N2CCNCC2)nc2ccccc12	TRPC4 potent 13
COc1cccc(C2(C#N)CCN(C)CC2)c1	none
O=C(c1ccc(Cl)cc1)C1CCCN(Cc2ccon2)C1 (stereo not given)	none
CC(=O)OC1(c2ccccc2)CCN(C2CCCCC2)CC1C (stereo not given)	TRPC4 inh -6
Cc1ccsc1C(=O)C1CCCN(Cc2cc(C(C)C)n[nH]2)C1 (stereo not given)	none
COC(=O)c1cc(C(O)(C(=O)OC)C(F)(F)F)c(/N=C/N(C)C)s1 (stereo not given)	none
CCN(CC)C(=O)c1ccc(NC(=O)c2cccc(C(F)(F)F)c2)cc1	none
COc1ccc(NP(=O)(Nc2ccc(OC)cc2)Oc2ccccc2)cc1	TRPC4 potent 12
CCOC(=O)C1(CCc2ccccc2)CCN(Cc2csc(C(C)=O)c2)CC1	TRPC4 act 49
O=c1[nH]c(=S)n(-c2ccc(Cl)cc2)c(O)c1/C=N/N1CCOCC1	none
CCOC(=O)C1(c2ccccc2)CCN(CCC(C#N)(c2ccccc2)c2ccccc2)CC1	TRPC4 act 94
CC1(C)CSC(=NCc2ccccc2)N1	TRPC4 act 68
Cc1ccc(-n2c(C)cc(/C=C3/C(=O)NC(=O)N(Cc4ccco4)C3=O)c2C)cc1	none
CCN1CCN(Cc2cc(Br)ccc2O)CC1	TRPC4 potent 23
O=C(Nc1ccc(F)c([N+](=O)[O-])c1)N1C[C@H]2C[C@@H](C1)c1cccc(=O)n1C2	none
c1cc2c(cc1CN1CCNCC1)OCO2	none
COc1cccc2c1O[C@H]1C(=O)CC[C@H]3CN(C)CCC231 (stereo not given in full)	none
CN1CC2([N+](=O)[O-])CC=C(Cl)C([N+](=O)[O-])(C1)C2 (stereo not given)	none
CCOC(=O)C(C)(CC)NC(=O)CSP(=S)(OCC)OCC (stereo not given)	none
Cc1ccc(-c2nc(N(C)C3CCN(C)CC3)c3ccccc3n2)cc1	TRPC4 potent 24
O=[N+]([O-])c1ccc(N2CCCC2)c(F)c1Br	none
COc1ccccc1CCNC(=O)CCC(=O)N1CC2C[C@@H](C1)Cn1c2cccc1=O	none
CN1CCCC(C(=O)c2ccc(Cl)cc2)C1 (stereo not given)	TRPC4 act 126, TRPC4 inh -9
CCNC(=O)[C@H]1O[C@@H](n2cnc3c(N)ncnc32)[C@H](O)[C@@H]1O	TRPC4 act 49
c1ccc2c(CCNC3CCCCC3)c[nH]c2c1	none
O=P(C(c1c[nH]c2ccccc12)N1CCOCC1)(N1CCOCC1)N1CCOCC1 (stereo not given)	none
Clc1cccc(N2CCNCC2)n1	none
CCN(CC)C(=O)N[C@H]1C[C@@H]2c3cccc4[nH]cc(c34)C[C@H]2N(C)C1	TRPC4 act 83
COc1ccc(OC)c(CN2CCCC(C(=O)c3sccc3C)C2)c1 (stereo not given)	TRPC4 inh -6
CC(=O)N1CCN(c2ccc([N+](=O)[O-])cc2C=C2C(=O)NC(=O)NC2=O)CC1	none
CC(Cc1ccccc1)NCC(=O)Nc1cc(N(C)C)nc2ccccc12 (stereo not given)	TRPC4 inh -6
COc1ccccc1Cn1c(SCC#N)nc2cc(C(=O)N3CCC4(CC3)OCCO4)ccc2c1=O	none
Nc1ccc(Cl)cc1C(=O)c1ccccc1Cl	TRPC4 potent 34
Cc1ccccc1CN1CCNCC1	TRPC4 potent 15
O=C1Nc2cc(C(=O)N3CCC4(CC3)OCCO4)ccc2NC1CSCc1cccc(F)c1 (stereo not given)	none
Cn1cc[n+](C)c1P(=S)(c1ccccc1)c1ccccc1	TRPC4 act 66
Cc1c(CCN)ccc2c1[nH]c1ccccc12	TRPC4 potent 19
COc1ccc(OC)c(N2C(=O)/C(=C/c3ccco3)C(=O)NC2=S)c1	TRPC4 potent 10
Oc1ccccc1-[n+]1c(-c2ccccc2)cc(-c2ccccc2)cc1-c1ccccc1	none
CN(C)CCCN=Cc1c(O)n(CCc2ccccc2)c(=O)[nH]c1=O	none
CCC[N+]12CCC(CC1)C(C(O)(c1ccccc1)c1ccccc1)C2 (stereo not given)	none
Cc1ccc(OP(=O)(Nc2cccc(C)c2)Oc2ccc(C)cc2)cc1	none
Cn1c(O)c(Cc2cccc(Cl)c2Cl)c(=O)n(C)c1=O	none
Cc1ccc(NC2=NCCCS2)c(C)c1C	none
O=C(COc1ccc(Cl)cc1Cl)N1CCN(C/C=C/c2ccccc2)CC1	TRPC4 potent 13
CCN1CCN(c2ccc([N+](=O)[O-])cc2C=C2C(=O)NC(=O)NC2=O)CC1	TRPC4 potent 15
CN(C)C1C(=O)C(C(N)=O)=C(O)C2(O)C(=O)C3=C(O)c4c(O)cccc4C(C)(O)C3C(O)C12 (stereo not given)	none
CC1(C)CC(N(CCc2ccccc2)Cc2ccccc2)CCO1 (stereo not given)	TRPC4 inh -6
COC(=O)C1=C(c2ccccc2)C[C@@H]2CC[C@H]1N2C(=O)N1CCC(C)CC1	none
CN1CCN(Cc2cc(=O)n3ccsc3n2)CC1	TRPC4 potent 27
Cc1cccc(OP(=O)(Nc2cccnc2)Oc2cccc(C)c2)c1	TRPC4 potent 11
CCOC(=O)C1(CCc2ccccc2)CCN(Cc2cccc3c2OCO3)CC1	TRPC4 inh -6
Fc1cccc(C2NCCc3[nH]cnc32)c1 (stereo not given)	TRPC4 act 162
Clc1ccc(C2NCCc3[nH]cnc32)cc1 (stereo not given)	none
